Assay results: ChEMBL document CHEMBL1143280, “Discovery and optimization of imidazo[1,2-a]pyridine inhibitors of insulin-like growth factor-1 receptor (IGF-1R)” (Bioorg Med Chem Lett, 2009)
Each block holds one compound with its values, some of them ahead of it.

Experiments:
[1] = biological target: T1, Insulin-like growth factor 1 receptor (Homo sapiens, UniProt P08069); assay: Inhibition of human IGF1R autophosphorylation in transfected mouse NIH3T3 cells; type: cell-based
[2] = biological target: T1, Insulin-like growth factor 1 receptor; assay: Inhibition of GST-tagged IGF1R (957-1367) expressed in baculovirus by time-resolved fluorescence assay
[3] = tested on: Mus musculus; assay: Dose normalized AUC (0 to 6 hrs) in po dosed mouse; type: ADME, organism-based; set-up: time < 6 hr, route oral; conditions: in vivo
In short: (§1)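 Oral dosing in mice; dose-normalized AUC in ng h/mL/(mg/kg) calculated over 0–6 h.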

[4] = tested on: Mus musculus; assay: Dose normalized AUC (0 to 6 hrs) in mouse at 7.3 mg/kg, po; type: ADME, organism-based; set-up: time < 6 hr, dose 7.3 mg/kg, route oral; conditions: in vivo; in short: as §1
[5] = Clearance in po dosed mouse; type: ADME, organism-based; conditions: in vivo
[6] = biological target: Tyrosine-protein kinase Lck (Homo sapiens, UniProt P06239); assay: Inhibition of LCK
[7] = biological target: T1, Insulin-like growth factor 1 receptor; assay: Binding affinity to IGF1R by liquid scintillation counting; conditions: read-out: Ki(app)
In short: (§2)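 Activated IGF-1R or IR kinase domains (pre-activated at 500 nM with 1 mM ATP for 30 min in pH 7.2 Hepes/MgCl2/BSA buffer with phosphatase inhibitors) were used at 0.5 nM final. Enzyme and ATP were pre-incubated with inhibitor for 6 h. […] Product was filter-captured and scintillation-counted. IC50 was converted to apparent Ki by Cheng–Prusoff.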

[8] = biological target: Mitogen-activated protein kinase 14 (Homo sapiens, UniProt Q16539); assay: Inhibition of p38alpha
[9] = biological target: Receptor tyrosine-protein kinase erbB-2 (Homo sapiens, UniProt P04626); assay: Inhibition of ErbB2
[10] = biological target: Aurora kinase B (Homo sapiens, UniProt Q96GD4); assay: Inhibition of Aurora B
[11] = biological target: T2, Insulin receptor (Homo sapiens, UniProt P06213); assay: Inhibition of GST-tagged insulin receptor expressed in baculovirus by time-resolved fluorescence assay
In short: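 GST-tagged IR intracellular domain (aa 979–1382), baculovirus-expressed, activated at 2.7 µM with 2 mM ATP in 50 mM Hepes pH 7.5, 10 mM MgCl2, BSA. Phosphopeptide by TRF with streptavidin-allophycocyanin and Eu-anti-phosphotyrosine. n ≥ 2.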

[12] = biological target: Receptor tyrosine-protein kinase erbB-4 (Homo sapiens, UniProt Q15303); assay: Inhibition of ErbB4
[13] = biological target: Epidermal growth factor receptor (Homo sapiens, UniProt P00533); assay: Inhibition of EGFR
[14] = biological target: Serine/threonine-protein kinase B-raf (Homo sapiens, UniProt P15056, V600E); assay: Inhibition of B-raf V600E mutant
[15] = biological target: T3, Aurora kinase A (Homo sapiens, UniProt O14965); assay: Inhibition of Aurora A
T3 sequence (O14965 whole entry): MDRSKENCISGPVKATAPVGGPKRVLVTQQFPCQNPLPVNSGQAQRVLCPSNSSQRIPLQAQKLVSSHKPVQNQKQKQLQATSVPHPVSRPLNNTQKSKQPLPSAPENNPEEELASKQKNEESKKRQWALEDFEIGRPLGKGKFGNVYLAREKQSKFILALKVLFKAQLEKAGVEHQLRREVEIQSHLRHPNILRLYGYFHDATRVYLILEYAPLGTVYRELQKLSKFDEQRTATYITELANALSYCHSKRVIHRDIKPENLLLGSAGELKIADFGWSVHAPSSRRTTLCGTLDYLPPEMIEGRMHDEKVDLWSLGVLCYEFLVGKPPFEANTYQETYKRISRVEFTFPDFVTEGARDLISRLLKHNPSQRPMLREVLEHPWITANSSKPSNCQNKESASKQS

[16] = biological target: T2, Insulin receptor; assay: Binding affinity to insulin receptor by liquid scintillation counting; conditions: read-out: Ki(app); in short: as §2
[17] = Oral bioavailability in Beagle dog at 7.2 mg/kg; type: ADME, organism-based, Canis lupus familiaris; conditions: in vivo
In short: (§3)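 Compound given as solution in 1.0% DMSO, 20% Captisol in saline (IV) or water (PO); dog PO given as partial suspension. IV doses 0.6–1.3 mg/kg, PO 2.1–7.2 mg/kg by species. Male Sprague–Dawley rats, male beagle dogs, male cynomolgus monkeys. Data over 0–24 h; dose-normalized AUC as ng h/mL/(mg/kg).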

[18] = Clearance in Sprague-Dawley rat at 3 mg/kg, po; type: ADME, organism-based; set-up: dose 3 mg/kg, route oral; conditions: in vivo; in short: as §3
[19] = Clearance in Beagle dog at 7.2 mg/kg, po; type: ADME, organism-based, Canis lupus familiaris; set-up: dose 7.2 mg/kg, route oral; conditions: in vivo; in short: as §3
[20] = tested on: COLO 205; assay: Antiproliferative activity against human COLO205 cells after 72 hrs by Celltiter assay; type: functional, cell-based; conditions: COLO 205, 72 h
In short: (§4)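 Cells seeded in 96-well dishes and incubated overnight at 37 °C, then exposed to a range of inhibitor concentrations for 72 h. Proliferation read by CellTiter-Glo luminescence per manufacturer's protocol. IC50 from 4-parameter curve fit.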

[21] = Oral bioavailability in Sprague-Dawley rat at 3 mg/kg; type: ADME, organism-based; conditions: in vivo; in short: as §3
[22] = Antiproliferative activity against human NCI-H929 cells after 72 hrs by Celltiter assay; type: functional, cell-based; conditions: NCI-H929, 72 h; in short: as §4
[23] = tested on: Canis familiaris; assay: Volume of distribution at steady state in Beagle dog at 7.2 mg/kg, po; type: ADME, organism-based, Canis lupus familiaris; set-up: dose 7.2 mg/kg, route oral; conditions: in vivo; in short: as §3
[24] = tested on: Rattus norvegicus; assay: Volume of distribution at steady state in Sprague-Dawley rat at 3 mg/kg, po; type: ADME, organism-based; set-up: dose 3 mg/kg, route oral; conditions: in vivo; in short: as §3
[25] = tested on: Cynomolgus monkey; assay: Dose normalized AUC in cynomolgus monkey at 2.1 mg/kg, po; type: ADME, organism-based, Macaca fascicularis; set-up: dose 2.1 mg/kg, route oral; conditions: in vivo; in short: as §3
[26] = tested on: Canis familiaris; assay: Dose normalized AUC in Beagle dog at 7.2 mg/kg, po; type: ADME, organism-based, Canis lupus familiaris; set-up: dose 7.2 mg/kg, route oral; conditions: in vivo; in short: as §3
[27] = Oral bioavailability in cynomolgus monkey at 2.1 mg/kg; type: ADME, organism-based, Macaca fascicularis; conditions: in vivo; in short: as §3
[28] = tested on: Rattus norvegicus; assay: Dose normalized AUC in Sprague-Dawley rat at 3 mg/kg, po; type: ADME, organism-based; set-up: dose 3 mg/kg, route oral; conditions: in vivo; in short: as §3
[29] = tested on: A549; assay: Antiproliferative activity against human A549 cells after 72 hrs by Celltiter assay; type: functional, cell-based; conditions: A549, 72 h; in short: as §4
[30] = Clearance in cynomolgus monkey at 2.1 mg/kg, po; type: ADME, organism-based, Macaca fascicularis; set-up: dose 2.1 mg/kg, route oral; conditions: in vivo; in short: as §3
[31] = biological target: T2, Insulin receptor; assay: Inhibition of human insulin receptor autophosphorylation in transfected mouse NIH3T3 cells; type: cell-based
In short: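 NIH-3T3 cells expressing human IR were grown on collagen-coated plates for 24 h, then given inhibitor or DMSO. After 2 h they were stimulated with bovine insulin for 15 min and lysed in RIPA. Lysates were captured overnight at 4 °C on anti-IRβ plates. Phospho-IR was detected by Eu-phosphotyrosine antibody time-resolved fluorescence (340/615 nm), and total IR by anti-IR. IC50 was taken from the phospho/total ratio curves.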

[32] = tested on: LP-1; assay: Antiproliferative activity against human LP-1 cells after 72 hrs by Celltiter assay; type: functional, cell-based; conditions: LP-1, 72 h; in short: as §4
[33] = tested on: Cynomolgus monkey; assay: Volume of distribution at steady state in cynomolgus monkey at 2.1 mg/kg, po; type: ADME, organism-based, Macaca fascicularis; set-up: dose 2.1 mg/kg, route oral; conditions: in vivo; in short: as §3
[34] = Antiproliferative activity against human TC71 cells after 72 hrs by Celltiter assay; type: functional, cell-based; conditions: TC-71, 72 h; in short: as §4
[35] = Antiproliferative activity against human SK-ES cells after 72 hrs by Celltiter assay; type: functional, cell-based; in short: as §4
[36] = tested on: HFF; assay: Antiproliferative activity against HFF cells after 72 hrs by Celltiter assay; type: cell-based; conditions: Homo sapiens; in short: as §4

Sequence of Receptor tyrosine-protein kinase erbB-4 (Q15303 whole entry): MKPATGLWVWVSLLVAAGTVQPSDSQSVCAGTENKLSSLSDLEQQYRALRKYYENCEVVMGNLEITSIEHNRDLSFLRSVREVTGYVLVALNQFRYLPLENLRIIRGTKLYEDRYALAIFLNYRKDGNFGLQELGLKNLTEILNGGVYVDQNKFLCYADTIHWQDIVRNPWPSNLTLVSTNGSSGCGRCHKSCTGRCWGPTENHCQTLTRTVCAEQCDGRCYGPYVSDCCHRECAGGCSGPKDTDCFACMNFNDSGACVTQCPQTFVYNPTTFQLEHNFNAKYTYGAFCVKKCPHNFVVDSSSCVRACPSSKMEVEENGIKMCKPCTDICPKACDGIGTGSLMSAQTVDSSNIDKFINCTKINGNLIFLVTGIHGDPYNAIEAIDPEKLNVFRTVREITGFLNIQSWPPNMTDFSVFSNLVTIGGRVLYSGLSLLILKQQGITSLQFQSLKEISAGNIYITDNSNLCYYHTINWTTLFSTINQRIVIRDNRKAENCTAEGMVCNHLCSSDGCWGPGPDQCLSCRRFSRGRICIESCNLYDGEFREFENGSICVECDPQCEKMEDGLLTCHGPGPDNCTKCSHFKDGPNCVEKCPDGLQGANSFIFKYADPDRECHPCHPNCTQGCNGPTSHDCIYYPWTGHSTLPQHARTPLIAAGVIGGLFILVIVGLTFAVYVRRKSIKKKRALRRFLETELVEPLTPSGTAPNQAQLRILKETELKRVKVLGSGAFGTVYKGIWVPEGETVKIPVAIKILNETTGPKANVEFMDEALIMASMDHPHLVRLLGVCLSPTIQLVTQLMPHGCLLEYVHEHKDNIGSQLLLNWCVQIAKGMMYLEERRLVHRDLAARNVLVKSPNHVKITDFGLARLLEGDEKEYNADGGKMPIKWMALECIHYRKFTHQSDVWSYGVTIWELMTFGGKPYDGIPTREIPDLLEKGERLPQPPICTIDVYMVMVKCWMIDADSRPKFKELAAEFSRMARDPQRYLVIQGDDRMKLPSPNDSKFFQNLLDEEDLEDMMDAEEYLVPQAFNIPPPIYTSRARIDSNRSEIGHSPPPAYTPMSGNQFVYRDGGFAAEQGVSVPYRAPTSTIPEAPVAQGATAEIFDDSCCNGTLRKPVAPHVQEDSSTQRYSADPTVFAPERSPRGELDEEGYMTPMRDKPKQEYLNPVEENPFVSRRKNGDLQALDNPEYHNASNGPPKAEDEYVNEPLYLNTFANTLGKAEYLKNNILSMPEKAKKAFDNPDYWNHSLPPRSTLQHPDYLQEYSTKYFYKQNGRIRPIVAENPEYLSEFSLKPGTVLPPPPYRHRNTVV
Sequence of Epidermal growth factor receptor (P00533 whole entry): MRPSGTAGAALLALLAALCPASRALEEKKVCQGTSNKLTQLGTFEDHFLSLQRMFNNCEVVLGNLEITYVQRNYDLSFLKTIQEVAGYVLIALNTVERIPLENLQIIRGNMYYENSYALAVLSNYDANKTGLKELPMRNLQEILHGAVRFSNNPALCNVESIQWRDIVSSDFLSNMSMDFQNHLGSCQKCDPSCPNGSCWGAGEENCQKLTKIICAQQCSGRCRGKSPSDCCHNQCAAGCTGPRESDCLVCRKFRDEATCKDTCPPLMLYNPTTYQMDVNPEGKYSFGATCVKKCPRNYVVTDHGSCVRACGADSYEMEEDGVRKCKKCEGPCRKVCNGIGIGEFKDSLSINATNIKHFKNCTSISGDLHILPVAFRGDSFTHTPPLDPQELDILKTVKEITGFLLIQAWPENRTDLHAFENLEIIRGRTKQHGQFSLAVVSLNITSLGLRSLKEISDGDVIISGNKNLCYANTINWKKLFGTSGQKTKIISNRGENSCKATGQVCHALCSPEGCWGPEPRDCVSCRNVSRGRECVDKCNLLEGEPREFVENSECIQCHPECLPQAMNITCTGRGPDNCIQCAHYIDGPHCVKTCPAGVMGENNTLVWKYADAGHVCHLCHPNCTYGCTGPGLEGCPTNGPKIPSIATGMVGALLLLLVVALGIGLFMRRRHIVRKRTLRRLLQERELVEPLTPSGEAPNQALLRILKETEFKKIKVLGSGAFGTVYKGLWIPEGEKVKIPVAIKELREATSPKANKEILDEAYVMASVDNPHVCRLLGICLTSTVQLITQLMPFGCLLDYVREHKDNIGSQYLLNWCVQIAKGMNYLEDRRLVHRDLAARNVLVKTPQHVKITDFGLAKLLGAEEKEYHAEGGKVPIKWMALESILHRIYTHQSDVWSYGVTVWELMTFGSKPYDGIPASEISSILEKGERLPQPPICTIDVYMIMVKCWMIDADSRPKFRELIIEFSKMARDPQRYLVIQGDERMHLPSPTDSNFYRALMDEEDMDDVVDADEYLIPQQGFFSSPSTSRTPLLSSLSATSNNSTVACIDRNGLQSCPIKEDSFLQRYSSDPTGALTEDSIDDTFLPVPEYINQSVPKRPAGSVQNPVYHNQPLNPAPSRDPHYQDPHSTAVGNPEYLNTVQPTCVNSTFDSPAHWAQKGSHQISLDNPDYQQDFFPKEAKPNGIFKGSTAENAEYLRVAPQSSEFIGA
T2 sequence (P06213 28-758 limits assumed): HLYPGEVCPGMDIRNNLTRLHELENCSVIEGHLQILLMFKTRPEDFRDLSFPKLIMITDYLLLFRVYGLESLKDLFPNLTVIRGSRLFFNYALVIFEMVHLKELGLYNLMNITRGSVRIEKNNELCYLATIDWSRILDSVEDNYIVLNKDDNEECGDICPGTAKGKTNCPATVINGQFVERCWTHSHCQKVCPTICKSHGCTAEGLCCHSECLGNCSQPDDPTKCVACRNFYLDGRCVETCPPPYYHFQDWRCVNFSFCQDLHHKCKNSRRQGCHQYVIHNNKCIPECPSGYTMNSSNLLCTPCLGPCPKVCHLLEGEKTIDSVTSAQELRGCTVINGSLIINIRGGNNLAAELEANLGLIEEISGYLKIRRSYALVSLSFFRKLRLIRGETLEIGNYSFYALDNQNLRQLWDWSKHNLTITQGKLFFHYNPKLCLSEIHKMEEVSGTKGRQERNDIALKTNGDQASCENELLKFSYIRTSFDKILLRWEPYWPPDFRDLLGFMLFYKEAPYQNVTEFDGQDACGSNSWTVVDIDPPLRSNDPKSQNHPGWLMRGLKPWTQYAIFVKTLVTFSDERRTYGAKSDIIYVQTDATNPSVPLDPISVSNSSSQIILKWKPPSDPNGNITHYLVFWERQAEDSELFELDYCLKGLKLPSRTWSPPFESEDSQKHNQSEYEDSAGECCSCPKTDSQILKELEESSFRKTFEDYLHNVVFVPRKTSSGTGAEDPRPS
T2 sequence (P06213 763-1382 limits assumed): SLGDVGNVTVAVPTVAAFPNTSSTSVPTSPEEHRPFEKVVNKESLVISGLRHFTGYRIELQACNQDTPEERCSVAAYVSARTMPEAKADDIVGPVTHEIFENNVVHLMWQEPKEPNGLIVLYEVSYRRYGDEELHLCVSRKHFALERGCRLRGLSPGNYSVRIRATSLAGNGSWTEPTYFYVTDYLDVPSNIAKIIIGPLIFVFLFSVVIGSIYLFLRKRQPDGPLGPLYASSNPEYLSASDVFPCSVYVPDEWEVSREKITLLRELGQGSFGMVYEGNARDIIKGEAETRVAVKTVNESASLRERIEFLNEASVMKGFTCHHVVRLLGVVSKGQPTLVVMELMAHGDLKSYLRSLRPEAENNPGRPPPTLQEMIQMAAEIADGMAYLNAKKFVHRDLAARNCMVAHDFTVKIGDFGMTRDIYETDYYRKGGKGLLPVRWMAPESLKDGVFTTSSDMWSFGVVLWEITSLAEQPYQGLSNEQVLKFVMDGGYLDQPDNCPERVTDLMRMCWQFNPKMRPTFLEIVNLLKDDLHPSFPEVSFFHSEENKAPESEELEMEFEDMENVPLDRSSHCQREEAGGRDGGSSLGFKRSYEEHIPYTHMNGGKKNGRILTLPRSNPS
Sequence of Tyrosine-protein kinase Lck (P06239 whole entry): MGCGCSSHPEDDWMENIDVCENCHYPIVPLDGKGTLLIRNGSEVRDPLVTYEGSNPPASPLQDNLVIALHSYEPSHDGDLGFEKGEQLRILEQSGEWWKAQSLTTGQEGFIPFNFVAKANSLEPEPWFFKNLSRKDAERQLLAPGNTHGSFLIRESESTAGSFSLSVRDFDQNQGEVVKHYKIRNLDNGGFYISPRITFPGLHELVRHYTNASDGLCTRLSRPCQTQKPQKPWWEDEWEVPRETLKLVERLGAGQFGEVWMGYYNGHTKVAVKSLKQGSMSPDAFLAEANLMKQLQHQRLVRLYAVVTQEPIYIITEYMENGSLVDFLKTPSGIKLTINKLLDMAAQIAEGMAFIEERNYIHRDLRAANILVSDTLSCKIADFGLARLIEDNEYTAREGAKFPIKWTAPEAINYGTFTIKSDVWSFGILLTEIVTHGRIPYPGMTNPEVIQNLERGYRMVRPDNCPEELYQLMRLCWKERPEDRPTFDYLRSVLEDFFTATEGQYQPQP
Sequence of Mitogen-activated protein kinase 14 (Q16539 whole entry): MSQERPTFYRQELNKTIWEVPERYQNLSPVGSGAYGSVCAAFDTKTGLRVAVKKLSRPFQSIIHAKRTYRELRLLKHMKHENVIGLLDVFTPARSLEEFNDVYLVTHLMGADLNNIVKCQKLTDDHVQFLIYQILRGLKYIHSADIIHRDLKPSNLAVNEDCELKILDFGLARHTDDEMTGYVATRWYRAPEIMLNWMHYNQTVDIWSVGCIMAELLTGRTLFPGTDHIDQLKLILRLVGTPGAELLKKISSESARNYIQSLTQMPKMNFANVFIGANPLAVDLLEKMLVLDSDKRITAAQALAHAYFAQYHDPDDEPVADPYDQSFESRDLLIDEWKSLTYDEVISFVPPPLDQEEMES

Compound: COc1cc(N2CCC(N3CCN(S(C)(=O)=O)CC3)CC2)ccc1Nc1nccc(-c2c(-c3cccc(C(=O)Nc4c(F)cccc4F)c3)nc3ccccn23)n1
IC50 [6]: 1200 nM
IC50 [1]: 36 nM
Ki [7]: 5.2 nM
IC50 [8]: 440 nM
IC50 [9]: 72 nM
IC50 [2]: 5 nM
IC50 [10]: 200 nM
IC50 [11]: 5 nM
IC50 [12]: 74 nM
IC50 [13]: 57 nM
IC50 [14]: 80 nM
IC50 [15]: 1600 nM
Ki [16]: 2.2 nM
CL/F [5]: 13.6 mL/min/kg
AUC [3]: 1060 ng·h/mL

Compound: COc1cc(N2CCC(N3C[C@@H](C)O[C@@H](C)C3)CC2)ccc1Nc1nccc(-c2c(-c3cccc(C(=O)Nc4c(F)cccc4F)c3)nc3ccccn23)n1
IC50 [1]: 68 nM
IC50 [2]: 4 nM
AUC [3]: 549 ng·h/mL

Compound: CCc1cc(Nc2nccc(-c3c(-c4ccc(OC)c(C(=O)Nc5c(F)cccc5F)c4)nc4ccccn34)n2)c(OC)cc1N1CCC(N2CCN(S(C)(=O)=O)CC2)CC1
bioavailability [17]: 47%
CL/F [18]: 5.8 mL/min/kg
IC50 [6]: > 3000 nM
CL/F [19]: 8.7 mL/min/kg
IC50 [20]: 124 nM
IC50 [1]: 22 nM
Ki [7]: 1.6 nM
IC50 [8]: 11000 nM
bioavailability [21]: 63%
IC50 [22]: 81 nM
IC50 [9]: > 10000 nM
IC50 [2]: 27 nM
IC50 [10]: 4500 nM
Vdss [23]: 4.7 L/kg
Vdss [24]: 7.5 L/kg
IC50 [11]: 25 nM
AUC [25]: 1070 ng·h/mL
IC50 [12]: > 25000 nM
AUC [26]: 870 ng·h/mL
IC50 [13]: > 10000 nM
bioavailability [27]: 97%
IC50 [14]: > 2000 nM
AUC [28]: 1220 ng·h/mL
IC50 [29]: > 20 µM
IC50 [15]: > 1500 nM
CL/F [30]: 13.9 mL/min/kg
IC50 [31]: 19 nM
IC50 [32]: 104 nM
Ki [16]: 1.3 nM
Vdss [33]: 9.8 L/kg
IC50 [34]: 35 nM
IC50 [35]: 61 nM
IC50 [36]: > 20 µM

Compound: COc1cc(N2CCC(N3CCOCC3)CC2)ccc1Nc1nccc(-c2c(-c3cccc(C(=O)Nc4c(F)cccc4F)c3)nc3ccccn23)n1
IC50 [1]: 41 nM
IC50 [2]: 2 nM
AUC [3]: 276 ng·h/mL

Compound: COc1cc(N2CCC(N3CCN(C(C)=O)CC3)CC2)ccc1Nc1nccc(-c2c(-c3cccc(C(=O)Nc4c(F)cccc4F)c3)nc3ccccn23)n1
IC50 [1]: 65 nM
IC50 [2]: 3 nM
AUC [3]: 216 ng·h/mL

Compound: COc1cc(N2CCC(N3CCN(C)CC3)CC2)ccc1Nc1nccc(-c2c(-c3cccc(C(=O)Nc4c(F)cccc4F)c3)nc3ccccn23)n1
IC50 [1]: 28 nM
IC50 [2]: 2 nM
AUC [3]: 203 ng·h/mL

Compound: CCc1cc(Nc2nccc(-c3c(-c4cccc(C(=O)Nc5c(F)cccc5F)c4)nc4ccccn34)n2)c(OC)cc1N1CCC(N2CCN(S(C)(=O)=O)CC2)CC1
IC50 [6]: 710 nM
IC50 [8]: 1800 nM
IC50 [9]: 54 nM
IC50 [2]: 7 nM
IC50 [10]: 1300 nM
IC50 [11]: 7 nM
IC50 [12]: 140 nM
IC50 [13]: 22 nM
IC50 [14]: 320 nM
IC50 [15]: > 9500 nM

Results, then the compound that gave them:

IC50 [1]: 40 nM
IC50 [2]: 2 nM
AUC [3]: 494 ng·h/mL
Compound: COc1cc(N2CCC(N3CC[C@@H](F)C3)CC2)ccc1Nc1nccc(-c2c(-c3cccc(C(=O)Nc4c(F)cccc4F)c3)nc3ccccn23)n1

IC50 [1]: 38 nM
IC50 [2]: 2 nM
AUC [3]: 121 ng·h/mL
Compound: COc1cc(N2CCC(N3CCCC3)CC2)ccc1Nc1nccc(-c2c(-c3cccc(C(=O)Nc4c(F)cccc4F)c3)nc3ccccn23)n1

IC50 [1]: 87 nM
IC50 [2]: 2 nM
Compound: O=C(Nc1c(F)cccc1F)c1cccc(-c2nc3ccccn3c2-c2ccnc(Nc3ccc(N4CCC(N5CCCCC5)CC4)cc3)n2)c1

IC50 [1]: 38 nM
IC50 [2]: 2 nM
AUC [4]: 239 ng·h/mL
CL/F [5]: 13.4 mL/min/kg
Compound: COc1cc(N2CCC(N3CCCCC3)CC2)ccc1Nc1nccc(-c2c(-c3cccc(C(=O)Nc4c(F)cccc4F)c3)nc3ccccn23)n1

IC50 [1]: 177 nM
IC50 [2]: 1 nM
Compound: CN(C)CCOc1cccc(Nc2nccc(-c3c(-c4cccc(C(=O)Nc5c(F)cccc5F)c4)nc4ccccn34)n2)c1
